This is an account of results in article PMC2606940 (The Journal of General Physiology, 2009).

Substitutions are numbered along the chain they refer to. Like-named read-outs stand apart in the source and are kept apart here.

Test [1] addresses T1, CLC-0 E166C/E127Q/K519E mutant (Torpedo marmorata, UniProt P21564, C212S/E127Q/E166C/K519E).
T1 sequence (P21564 1-805 E127Q/E166C/C212S/K519E): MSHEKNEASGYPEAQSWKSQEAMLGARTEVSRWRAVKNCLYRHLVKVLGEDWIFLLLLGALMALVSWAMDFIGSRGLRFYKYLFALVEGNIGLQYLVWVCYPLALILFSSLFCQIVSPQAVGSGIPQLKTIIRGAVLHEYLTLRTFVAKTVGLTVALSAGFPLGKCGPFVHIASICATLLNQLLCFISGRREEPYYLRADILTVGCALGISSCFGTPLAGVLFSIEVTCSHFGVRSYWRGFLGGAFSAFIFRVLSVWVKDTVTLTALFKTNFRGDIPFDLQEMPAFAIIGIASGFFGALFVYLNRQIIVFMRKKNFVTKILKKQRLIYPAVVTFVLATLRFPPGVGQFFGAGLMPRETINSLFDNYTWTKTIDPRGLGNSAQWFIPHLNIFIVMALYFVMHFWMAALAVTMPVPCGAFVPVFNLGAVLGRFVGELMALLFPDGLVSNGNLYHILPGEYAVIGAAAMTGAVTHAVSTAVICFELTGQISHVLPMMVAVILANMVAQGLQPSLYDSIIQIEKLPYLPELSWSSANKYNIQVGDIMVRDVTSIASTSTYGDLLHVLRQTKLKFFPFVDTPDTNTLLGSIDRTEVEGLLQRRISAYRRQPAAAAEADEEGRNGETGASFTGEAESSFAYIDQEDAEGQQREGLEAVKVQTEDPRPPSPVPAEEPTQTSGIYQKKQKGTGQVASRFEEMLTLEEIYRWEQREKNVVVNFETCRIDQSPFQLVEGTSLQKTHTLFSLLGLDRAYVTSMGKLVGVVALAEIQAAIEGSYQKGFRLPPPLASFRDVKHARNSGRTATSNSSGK
The test is classed as cell-based. The conditions noted are these: read-out: Apparent affinity (K1/2). In outline: (§1)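 CLC-0 mutants in the C212S background were transfected into HEK293 cells with lipofectamine and recorded 1–3 d later as excised inside-out patches. Both sides held 130 mM NaCl, 5 mM MgCl2, 10 mM HEPES and 1 mM EGTA, pH 7.4. CPA was perfused continuously onto the cytoplasmic face. Steady-state current over the last 10 ms was normalized to bracketing blocker-free controls and fitted to a Langmuir function for K1/2. Values are mean ± SEM of ~4–6 patches.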

Test [2] concerns the target T2, CLC-0 E166C/K519E mutant (E127/K519E) (Torpedo marmorata, UniProt P21564, C212S/E166C/K519E).
T2 sequence (P21564 1-805 E166C/C212S/K519E): T1 sequence (P21564 1-805 E127Q/E166C/C212S/K519E) with Q127E
The test is classed as cell-based. In outline:
as §1

Test [3] addresses T3, CLC-0 E166A mutant (Torpedo marmorata, UniProt P21564, C212S/E166A).
T3 sequence (P21564 1-805 E166A/C212S): T1 sequence (P21564 1-805 E127Q/E166C/C212S/K519E) with Q127E, C166A, E519K
The conditions noted are these: ref Traverso et al., 2003; cited from earlier work.

Take `O=C(O)COc1ccc(Cl)cc1` [CPA, p-chlorophenoxy acetate]: the IC50 in test [1] (−40 mV) is 586 ± 52 µM; in test [1] (−60 mV) it was 327 ± 24 µM; in test [1] (−80 mV), 198 ± 14 µM; in test [1] (−100 mV), 123 ± 9 µM; in test [1] (−120 mV) it was 87 ± 6 µM; in test [1] (−140 mV) it was 62 ± 5 µM. Further, the IC50 was determined as 44 ± 5 µM in test [1] (−160 mV); 730 ± 59 µM in test [2] (read-out: Apparent affinity (K1/2), −40 mV); 516 ± 46 µM in test [2] (read-out: Apparent affinity (K1/2), −60 mV); 377 ± 39 µM in test [2] (read-out: Apparent affinity (K1/2), −80 mV); 277 ± 37 µM in test [2] (read-out: Apparent affinity (K1/2), −100 mV); 203 ± 34 µM in test [2] (read-out: Apparent affinity (K1/2), −120 mV). Also, the IC50 is 158 ± 31 µM in test [2] (read-out: Apparent affinity (K1/2), −140 mV); 115 ± 25 µM in test [2] (read-out: Apparent affinity (K1/2), −160 mV); ~160 µM in test [2] (read-out: K1/2, −140 mV (Fig. 6)). Besides, the apparent kon in test [2] (−160 mV) was determined as 110000 M⁻¹ s⁻¹. The “CPA-blocking affinity of E166A relative to wild-type channel (higher)” value in test [3] is given as > 100 fold.
